Measurements from publication PMC9060905 (RSC Advances, 2019).
Like-named read-outs stand apart in the source and are kept apart here. Ends that are not written are not given here.

Tests used:
[1] = system: ET-1 in vascular endothelial cells; conditions: cited from earlier work
ACE = conditions: cited from earlier work
[2] = cited from earlier work
ACE (from rabbit lung) = biological target: T1, ACE (from rabbit lung) (Oryctolagus cuniculus, UniProt P12822); test: ACE-inhibitory activity; format: biochemical
T1 sequence (P12822 34-1310): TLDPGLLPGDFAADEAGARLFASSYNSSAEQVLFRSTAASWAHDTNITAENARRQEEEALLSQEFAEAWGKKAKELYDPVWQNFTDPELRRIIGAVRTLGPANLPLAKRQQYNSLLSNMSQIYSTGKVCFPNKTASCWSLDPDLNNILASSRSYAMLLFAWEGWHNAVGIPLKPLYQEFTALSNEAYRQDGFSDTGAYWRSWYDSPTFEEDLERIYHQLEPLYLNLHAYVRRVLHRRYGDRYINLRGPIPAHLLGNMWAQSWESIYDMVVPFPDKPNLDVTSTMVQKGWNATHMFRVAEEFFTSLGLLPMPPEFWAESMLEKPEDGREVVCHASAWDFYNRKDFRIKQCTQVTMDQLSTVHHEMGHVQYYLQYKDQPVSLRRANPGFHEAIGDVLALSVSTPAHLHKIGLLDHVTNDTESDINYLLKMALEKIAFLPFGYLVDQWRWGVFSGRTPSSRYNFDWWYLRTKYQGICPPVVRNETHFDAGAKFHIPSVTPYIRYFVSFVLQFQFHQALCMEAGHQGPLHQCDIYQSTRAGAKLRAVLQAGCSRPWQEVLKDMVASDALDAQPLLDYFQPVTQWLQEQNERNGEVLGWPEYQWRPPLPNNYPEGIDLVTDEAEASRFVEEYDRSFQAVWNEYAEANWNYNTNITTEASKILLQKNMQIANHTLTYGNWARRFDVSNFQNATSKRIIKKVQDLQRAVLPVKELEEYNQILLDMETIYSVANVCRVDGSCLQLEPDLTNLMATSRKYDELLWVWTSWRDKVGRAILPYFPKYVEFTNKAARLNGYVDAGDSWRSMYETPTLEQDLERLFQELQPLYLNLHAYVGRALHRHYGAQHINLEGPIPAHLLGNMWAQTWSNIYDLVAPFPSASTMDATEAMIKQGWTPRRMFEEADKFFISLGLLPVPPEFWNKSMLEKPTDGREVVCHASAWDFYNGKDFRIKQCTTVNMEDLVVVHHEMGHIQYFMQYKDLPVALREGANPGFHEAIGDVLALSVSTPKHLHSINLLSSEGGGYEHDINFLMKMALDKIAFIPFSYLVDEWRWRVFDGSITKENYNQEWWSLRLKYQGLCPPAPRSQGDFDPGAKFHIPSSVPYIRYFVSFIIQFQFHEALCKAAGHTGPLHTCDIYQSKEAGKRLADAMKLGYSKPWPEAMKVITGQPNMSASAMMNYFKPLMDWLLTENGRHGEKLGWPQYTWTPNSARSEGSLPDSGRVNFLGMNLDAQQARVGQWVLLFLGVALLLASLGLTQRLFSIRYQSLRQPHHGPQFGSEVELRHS
Procedure, shortened: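 Rabbit-lung ACE with HHL substrate. Hippuric acid is extracted into ethyl acetate (vortex 5 s, 14100g for 5 min). The upper organic phase is dried in a vacuum oven at 80 °C for 1 h, redissolved in distilled water, and read at 228 nm. Experiments repeated at least three times; mean values used.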

| Substance | Effect on ET-1 expression in vascular endothelial cells [1] | ACE inhibition pattern (ACE) | also measured |
| --- | --- | --- | --- |
| Val-Val-Leu-Tyr-Lys [VVLYK] | inhibiting the expression of ET-1 | mixed-mode inhibition patterns | – |
| YYIVS | – | – | Fe2+ chelating ability ([2]; at 3 mg mL^-1, sweet potato protein peptide): 59.74% |
| Val-Phe-Tyr | inhibiting the expression of ET-1 | – | – |
| SAAVGSP | – | mixed-mode inhibition patterns | – |
| EVSQGRP | – | mixed-mode inhibition patterns | – |
| KAQYPYV [KAQYPYV, Lys-Ala-Gln-Tyr-Pro-Tyr-Val] | – | – | IC50 (ACE (from rabbit lung)): 37.1 µM |
| Leu-Ala-Arg-Leu | – | – | Fe2+ chelating ability ([2]; at 0.1 mg mL^-1, tilapia gelatin peptide): 46.53% |
| Val-Ile-Glu-Pro-Arg | inhibiting the expression of ET-1 | – | – |
